Measured values as given in PMC4168784 (ACS Chemical Biology, 2014).
Like-named read-outs stand apart in the source and are kept apart here. Square brackets hold non-standard residues; d marks the D form. Peptide text beside a SMILES is read from it. Orn(N5-OH,N5-Ac) = CC(=O)N(O)CCC[C@H](N)C(=O)O

Columns and labels:
YxeB-S142-6×His [1] = target: T1, YxeB-S142-6×His (Bacillus cereus, UniProt Q81IK3, L142S); assay: Fluorescence quenching; assay type: binding
T1 sequence (Q81IK3 19-306 L142S): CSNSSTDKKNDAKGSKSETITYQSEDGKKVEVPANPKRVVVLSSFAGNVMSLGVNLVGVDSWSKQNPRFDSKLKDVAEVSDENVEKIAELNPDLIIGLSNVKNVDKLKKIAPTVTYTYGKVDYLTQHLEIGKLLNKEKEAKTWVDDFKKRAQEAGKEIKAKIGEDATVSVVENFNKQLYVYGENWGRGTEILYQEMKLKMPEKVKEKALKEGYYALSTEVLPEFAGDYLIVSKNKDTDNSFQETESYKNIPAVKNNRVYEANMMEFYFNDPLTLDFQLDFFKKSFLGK

YxeB-L142-6×His [2] = target: T2, YxeB-L142-6×His (Bacillus cereus, UniProt Q81IK3); assay: Substrate binding assay using RP-HPLC; settings: bound = substrate detected in the protein complex analyzed by RP-HPLC
T2 sequence (Q81IK3 19-306): T1 sequence (Q81IK3 19-306 L142S)
Summary of the method: (§1)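 His-tagged protein (2 μM) was bound to Ni-agarose beads in TBS over 2 h at RT. Substrate was added for 10 min at RT: 10 μM metal complex or 20 μM apo-ligand. Pellets were washed twice, then extracted with 20% acetonitrile (Ga complex) or 0.1% TFA for 20 min. C18 RP-HPLC at 220 nm followed, with a 0–25% acetonitrile gradient.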

YxeB-S142-6×His [3] = target: T1, YxeB-S142-6×His; assay: Substrate binding assay using RP-HPLC; settings: bound = substrate detected in the protein complex analyzed by RP-HPLC
Summary of the method: as §1

YxeB-L142-6×His [4] = target: T2, YxeB-L142-6×His; assay: Fluorescence quenching; assay type: binding
[5] = system: DFO:YxeB-L142-6×His complex; assay: Iron exchange experiment in vitro analysed by RP-HPLC; assay type: biochemical, Bacillus cereus; settings: for metal exchange rate (FO formed): 0.2 nmol/mL added; for FO bound to YxeB (iron transferred to DFO): 0.2 nmol/mL metal–substrate added to YxeB:DFO, 40 min incubation
[6] = system: DFO:YxeB-S142-6×His complex; assay: Iron exchange experiment in vitro analysed by RP-HPLC; assay type: biochemical, Bacillus cereus
Summary of the method: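 His-tagged YxeB (2 μM), 4 μM DFO and Ni-agarose beads were mixed 2 h at RT in TBS, then given 0.2 μM (final) acetylated ferrioxamine. Pelleted aliquots were washed twice and eluted 20 min in 0.01% TFA. Eluates ran on C18 RP-HPLC (0.1% TFA/acetonitrile, 0–25% over 50 min, 220 nm) to quantify bound ligands.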

[7] = Iron exchange experiment without the YxeB protein; settings: 0.2 μM AcFO, 4 μM DFO, no protein; up to 24 h
Summary of the method: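 No protein was present: 4 μM DFO and 0.2 μM acetylated ferrioxamine (final concentrations) were mixed in TBS at RT. Samples taken at 0 and 5 min and at 1, 3 and 24 h went directly onto C18 RP-HPLC (0.1% TFA/acetonitrile, 0–25% over 50 min, 220 nm).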

TC137 strain [8] = assay: Growth assay in iron-limited minimum medium; assay type: cell-based, Bacillus cereus; settings: 10 or 100 nM siderophore in iron-limited minimum medium
TC137 strain [9] = assay: Disc diffusion assay; assay type: cell-based, Bacillus cereus; settings: 10 nmol infused in the disc (supplement: 10 pmol)
Summary of the method: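 Sterile filter discs were loaded with 10 nmol siderophore; 6 μL DMSO served as the negative control. Growth was scored around each disc.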

YxeB-S142-6×His [10] = target: T1, YxeB-S142-6×His; settings: calculated previously; cited from earlier work
[11] = cited from earlier work
[12] = system: DFO:YxeB-L142-6×His complex; assay: Fe-/Ga-/Cr-DFO substrate binding; assay type: biochemical, Bacillus cereus; settings: ICP analysis; for metal exchange rates or displaced substrate rates: 0.2 nmol/mL added, 30 min incubation; for substrates bound to YxeB except DFO: 0.2 nmol/mL metal–substrate added to YxeB:DFO, after 30 min incubation
Summary of the method: (§2)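 2 μM His-tagged YxeB variant, 4 μM DFO and Ni-agarose beads were shaken 2 h at RT in TBS (25 mM Tris-HCl, pH 7.4). Then 0.2 μM (final) Fe-, Ga- or Cr-hydroxamate was added at RT. Pellets collected at 0–30 min were digested overnight in 3.5% nitric acid and measured by ICP with 0.1 ppm Eu internal standard. Results are the mean of three experiments, with standard errors.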

[13] = system: DFO:YxeB-S142-6×His complex; assay: Fe-/Ga-/Cr-DFO substrate binding; assay type: biochemical, Bacillus cereus; settings: ICP analysis; for metal exchange rates or displaced substrate rates: 0.2 nmol/mL added, 30 min incubation; for substrates bound to YxeB except DFO: 0.2 nmol/mL metal–substrate added to YxeB:DFO, after 30 min incubation
Summary of the method: as §2

[14] = system: DFO:YxeB-L/S142-6×His complex; assay: ICP exchange or displacement assay, text statements covering both variants; assay type: biochemical, Bacillus cereus; settings: 0.2 μM added; for metal (Ga, Fe, Cr) contained in the YxeB complexes: both YxeB-L142 and -S142 complexes; for amounts of metal transferred after 5 min incubation: both variants; for Ga and Fe transferred to the DFO:YxeB complex: within the 5 min incubation time
Summary of the method: as §2

YxeB-L142-6×His [15] = target: T2, YxeB-L142-6×His; settings: calculated previously; cited from earlier work
[16] = system: wild-type strains, TC128 and TC129; assay: Cr-DFO and Ga-DFO import, metal in cells measured by ICP; assay type: cell-based, Bacillus cereus; settings: 2 μM metal complex added in the culture
Summary of the method: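 B. cereus cultures at OD600 0.8–1.3 received 2 μM metal–siderophore complex. Incubation was 120 min for Cr and 80 min for Ga, by which point OD600 was 1.6–2.1. Cell-associated Cr or Ga was then quantified by ICP. Values are the average of two independent experiments, with standard errors.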

[17] = read-out: Kd (nM) by FQ assay, calculated by Hyperquad, SD in parentheses
[18] = read-out: Kd (nM) by FQ assay, calculated using fluorescence quenching data previously described

## CC(=O)NCCCCCN(O)C(=O)CCC(=O)NCCCCCN(O)C(=O)CCC(=O)NCCCCCN(O)C(C)=O [AcDFO]
YxeB-S142-6×His [1]
  Kd: 30.7 nM
YxeB-L142-6×His [2]
  binding assay (HPLC): bound ^d
YxeB-S142-6×His [3]
  binding assay (HPLC): bound ^d

## CC(=O)NCCCCCN(O)C(=O)CCC(=O)NCCCCCN(O)C(=O)CCC(=O)NCCCCCN(O)C(C)=O.[Fe+3] [AcFO]
YxeB-L142-6×His [4]; [17]
  Kd: 25.4 nM
YxeB-S142-6×His [1]; [17]
  Kd: 31.6 nM
YxeB-L142-6×His [2]
  binding assay (HPLC): bound ^d
YxeB-S142-6×His [3]
  binding assay (HPLC): bound ^d
[5]; 0.2 μM AcFO added, 8 min
  exchange amount (FO formed) after 8 min incubation: approximately 0.2 μM
[5]; 0.2 μM AcFO, 4 μM DFO, 2 μM YxeB-L142-6×His
  incubation time after which iron exchange with YxeB was complete: 2 min
[5]; RP-HPLC, 0.2 nmol/mL AcFO added, 40 min
  AcDFO bound to YxeB: 0.110 nmol/mL sample
[5]; RP-HPLC, 40 min
  metal exchange rate (FO formed): 77%
[5]; RP-HPLC
  FO bound to YxeB (iron transferred to DFO): 0.153 nmol/mL sample
[5]; RP-HPLC, AcDFO after AcFO addition
  rate of iron-released substrate remaining bound to YxeB: 55%
[6]; 0.2 nmol/mL AcFO added
  AcDFO bound to YxeB: 0.089 nmol/mL sample
  metal exchange rate (FO formed): 72%
[6]; 0.2 nmol/mL AcFO added, 10 min incubation
  FO bound to YxeB (iron transferred to DFO): 0.144 nmol/mL sample
[6]; AcDFO after AcFO addition
  rate of iron-released substrate remaining bound to YxeB: 45%
[7]
  iron exchange between AcFO and DFO without YxeB: did not occur

## CC(=O)N(O)CCCCCNC(=O)CCC(=O)N(O)CCCCCNC(=O)CCC(=O)N(O)CCCCCN [DFO, desferrioxamine B]
TC137 strain [8]
  growth of TC137 compared to wild-type strains TC129 and TC128: delayed
TC137 strain [9]
  growth around a disc containing the siderophore: did not grow
YxeB-S142-6×His [10]
  Kd: 35.9 nM
[11]
  pFe^III: 26.6

## CC(=O)N(O)CCC[C@@H]1NC(=O)CNC(=O)CNC(=O)CNC(=O)[C@H](CCCN(O)C(C)=O)NC(=O)[C@H](CCCN(O)C(C)=O)NC1=O [DFch, desferrichrome] (cyclo(GGG[Orn(N5-OH,N5-Ac)][Orn(N5-OH,N5-Ac)][Orn(N5-OH,N5-Ac)]))
YxeB-L142-6×His [4]
  Kd: 104 nM
YxeB-S142-6×His [1]
  Kd: 23 nM
YxeB-L142-6×His [2]
  binding assay (HPLC): bound ^d
YxeB-S142-6×His [3]
  binding assay (HPLC): bound ^d
TC137 strain [8]
  growth of TC137 compared to wild-type strains TC129 and TC128: delayed
TC137 strain [9]
  growth around a disc containing the siderophore: did not grow

## CC(=O)N([O-])CCCCCNC(=O)CCC(=O)N([O-])CCCCCNC(=O)CCC(=O)N([O-])CCCCCN.[Fe+3] [FO, ferrioxamine B]
[12]
  metal exchange rates or displaced substrate rates: 86%
  substrates bound to YxeB except DFO: 0.172 nmol/mL sample
[13]
  metal exchange rates or displaced substrate rates: 83%
  substrates bound to YxeB except DFO: 0.166 nmol/mL sample
[14]
  metal (Ga, Fe, Cr) contained in the YxeB complexes: > 0.15 nmol/mL reaction solution
  amounts of metal transferred after 5 min incubation: 0.14–0.18 nmol/mL reaction solution
  Ga and Fe transferred to the DFO:YxeB complex: > 70%
YxeB-L142-6×His [15]
  Kd: 38.8 nM
YxeB-S142-6×His [10]
  Kd: 29.1 nM

## CC(=O)N(O)CCC[C@@H]1NC(=O)CNC(=O)CNC(=O)CNC(=O)[C@H](CCCN(O)C(C)=O)NC(=O)[C@H](CCCN(O)C(C)=O)NC1=O.[Fe+3] [Fch, ferrichrome] (cyclo(GGG[Orn(N5-OH,N5-Ac)][Orn(N5-OH,N5-Ac)][Orn(N5-OH,N5-Ac)]))
YxeB-L142-6×His [4]; [18]
  Kd: 43 nM
YxeB-S142-6×His [1]; [18]
  Kd: 29.3 nM
YxeB-L142-6×His [2]
  binding assay (HPLC): bound ^d
YxeB-S142-6×His [3]
  binding assay (HPLC): bound ^d
[5]; RP-HPLC, 0.2 nmol/mL Fch added, 40 min
  Fch bound to YxeB (displacement): 0.037 nmol/mL sample
[5]; RP-HPLC, 40 min
  metal exchange rate (FO formed): 0%
[5]; RP-HPLC
  FO bound to YxeB (iron transferred to DFO): 0 nmol/mL sample
[5]; displacement mechanism, 0.2 μM Fch, 40 min
  amount of Fch bound to the protein: 0.037 µM
[11]
  pFe^III: 25.2

## O=C([O-])CN(CCN(CC(=O)[O-])CC(=O)[O-])CC(=O)[O-].[Fe+3] [Fe-EDTA]
[5]; RP-HPLC, 40 min
  metal exchange rate (FO formed): ≤ 1%
[5]; RP-HPLC
  FO bound to YxeB (iron transferred to DFO): 0.003 nmol/mL sample
[11]
  pFe^III: 23.4

## O=C(N[C@H]1COC(=O)[C@@H](NC(=O)c2cccc([O-])c2[O-])COC(=O)[C@@H](NC(=O)c2cccc([O-])c2[O-])COC1=O)c1cccc([O-])c1[O-].[Fe+3] [Fe-Ent, Fe-enterobactin]
[5]; RP-HPLC, 40 min
  metal exchange rate (FO formed): ≤ 5%
[11]
  pFe^III: 34.3

## CC(=O)N(O)CCCCCNC(=O)CCC(=O)N(O)CCCCCNC(=O)CCC(=O)N(O)CCCCCN.[Ga+3] [Ga-DFO]
YxeB-L142-6×His [4]; [17]
  Kd: 59.2 nM
YxeB-S142-6×His [1]; [17]
  Kd: 44.6 nM
YxeB-L142-6×His [2]
  binding assay (HPLC): bound ^d
YxeB-S142-6×His [3]
  binding assay (HPLC): bound ^d
[12]
  metal exchange rates or displaced substrate rates: 78%
  substrates bound to YxeB except DFO: 0.155 nmol/mL sample
[13]
  metal exchange rates or displaced substrate rates: 83%
  substrates bound to YxeB except DFO: 0.165 nmol/mL sample
[14]
  metal (Ga, Fe, Cr) contained in the YxeB complexes: > 0.15 nmol/mL reaction solution
  amounts of metal transferred after 5 min incubation: 0.14–0.18 nmol/mL reaction solution
  Ga and Fe transferred to the DFO:YxeB complex: > 70%
[16]
  Ga or Cr in the cells (import): contained Ga or Cr in the cells

## C=CC1=C(C)c2cc3[n-]c(cc4[n-]c(cc5nc(cc1n2)C(C)=C5C=C)c(C)c4CCC(=O)O)c(CCC(=O)O)c3C.O.[Fe+2] [hematin]
[5]; RP-HPLC, 40 min
  metal exchange rate (FO formed): ≤ 1%
[5]; RP-HPLC
  FO bound to YxeB (iron transferred to DFO): 0.003 nmol/mL sample

## ferric citrate [Fe-Cit]
[5]; RP-HPLC, 40 min
  metal exchange rate (FO formed): 45%
[5]; RP-HPLC
  FO bound to YxeB (iron transferred to DFO): 0.089 nmol/mL sample
